# Screening results as filed in PubChem BioAssay.
# A selection follows.
# PGC1a Ac signal = raises PGC1a acetylation signal in U2OS cells; 0.21% of 350,000 active; activation, % at 15.6 µM; U2OS PGC1a acetylation AlphaScreen, overnight;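 active means every replicate reaching activation of at least 50%, whatever the mean replicate activation; inconclusive means replicates that disagree or another doubt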;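 further: hits raise the AlphaScreen acetylation signal above neutral controls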
#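 Incubation: overnight compound treatment, 37 °C. System: U2OS cells transduced with flag-tagged PGC1a and GCN5 acetyltransferase. Detection: AlphaScreen lysate read. Compound: single-point compound dosing.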
# Hep G6PC suppr = PGC-1a acetylation activator altering hepatocyte G6PC expression; shares compounds with PGC1a Ac signal; 240 tested, under 10 active; AID 743463; primary mouse hepatocytes, G6PC mRNA qPCR, forskolin; G6PC suppression (normalized activity, % of positive control; higher = more suppression), % at 26 µM;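 active means dose curves showing G6PC suppression whose half-maximal dose is at most twice the top valid dose; inconclusive means flat curves with moderate negative activity, or unreliable fits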;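 further: G6PC expression relative to GAPDH housekeeping gene as delta delta Ct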
# PCK1 hep suppr = PGC-1a acetylation activator altering hepatocyte PCK1 expression | shares compounds with PGC1a Ac signal | primary mouse hepatocytes, PCK1 mRNA qPCR, forskolin-stimulated | PCK1 expression decrease, unspecified at 26 µM | 230 tested, under 10 active | AID 743465;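 active means compounds lowering PCK1 expression whose fitted half-maximal concentration is at most twice the top tested dose; inconclusive means flat fit with moderate opposite-direction effect, or poor fit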;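 further: higher delta delta Ct means lower PCK1 expression so positive values indicate hits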
# Hep PGC-1a down = PGC-1a acetylation activator altering hepatocyte PGC-1a expression. primary mouse hepatocytes, PGC-1a mRNA qPCR, forskolin; top dose 26 µM. AID 743467. 240 tested, under 10 active. shares compounds with PGC1a Ac signal. max activity (PGC-1a expression decrease), %;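 active means compound lowering PGC-1a expression with fitted half-maximal concentration at most twice its top tested dose; inconclusive means flat curve with moderate opposite-direction effect, or poor fit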
# Numbers stand for hits; 0 = inactive; ? = inconclusive; - = no result shown.
SMILES,PGC1a Ac signal,Hep G6PC suppr,PCK1 hep suppr,Hep PGC-1a down
C[C@@H]1CN([C@@H](C)CO)C(=O)c2c(c3ccccc3n2C)-c2ccccc2CO[C@@H]1CN(C)C(=O)Nc1ccc2c(c1)OCO2,81.0,0,0,0
O=C(CN1CCC(n2nnc3cc(C(F)(F)F)ccc32)CC1)NCc1cccs1,-,0,0,0
COc1ccc(CN(Cc2cccn2C)S(=O)(=O)c2ccccc2)cc1,0,-,-,-
CCc1c(C)nc(N)nc1Cl,0,-,-,-
CCN(CC)CC(=O)N1c2ccccc2CCc2ccc(NC(=O)c3cc(OC)c(OC)c(OC)c3)cc21,0,0,?,0
CCCN(CC)c1ncnc2[nH]ncc12,0,-,-,-
CN(C[C@H]1N[C@@H](CO)[C@@H]1c1ccc(C2=CCCC2)cc1)C(=O)c1ccc(F)cc1,0,-,-,-
C[C@@H]1CN([C@@H](C)CO)C(=O)c2cc(C#CCN(C)C)cnc2O[C@H]1CN(C)Cc1ccc(F)cc1,0,-,-,-
C[C@@H]1CN([C@@H](C)CO)C(=O)c2c(c3ccccc3n2C)-c2ccccc2CO[C@@H]1CN(C)C(=O)Nc1ccccc1C(F)(F)F,74,0,0,0
Cc1ccc(NC(=O)c2sccc2SCc2cccc(C(F)(F)F)c2)cc1,?,0,0,0
Cc1cccc(C)c1NC(=O)C(NC(=O)c1ccccn1)c1ccc([N+](=O)[O-])cc1 (stereo not given),0,-,-,-
Cc1ccccc1Cn1nc(C)c(NC(=O)c2cc(-c3cccs3)on2)c1C,0,-,-,-
C#CC(=O)N(c1ccc(OC)c(OC)c1)C(C(=O)NC1CCCC1)c1cccs1 (stereo not given),0,-,-,-
C[C@H](NS(=O)(=O)c1ccc2c(c1)OCCCO2)C(=O)N1CCN(Cc2ccccc2)CC1,0,-,-,-
CCCc1cc2c(cc1N(C)S(=O)(=O)c1ccccc1)OCO2,?,0,0,0
CC(C)(C)c1ccc(OCC(=O)NNC(=O)Nc2ccccc2)cc1,0,-,-,-
COc1ccc2sc(C)[n+](C)c2c1,0,-,-,-
COCCCNC1CS(=O)(=O)CC1O (stereo not given),0,-,-,-
Cc1cc(C2=NNC(=NCCc3ccccc3)SC2)c(C)n1-c1c(C)n(C)n(-c2ccccc2)c1=O,0,-,-,-
Cc1c(C(=O)NCCSCc2c(F)cccc2Cl)cnn1-c1ccc(Cl)cc1,?,0,0,0
CC(=O)Nc1ccc(NC(=O)CN(c2cc(Cl)ccc2Cl)S(C)(=O)=O)cc1,116.6,0,-,0
Cc1ccc(S(=O)(=O)N2CCN(C(=O)N3CCOCC3)CC2)cc1C,0,-,-,-
C[C@@H]1CN([C@H](C)CO)C(=O)c2c(c3ccccc3n2C)-c2ccccc2CO[C@@H]1CN(C)C(=O)[C@H](C)c1ccccc1,133,0,0,0
COc1ccc(CCNC(=O)c2cc(-c3ccco3)on2)cc1OC,87.4,0,0,?
O=C(N[C@@H]1CC[C@@H](CCNS(=O)(=O)c2ccccc2Cl)O[C@@H]1CO)c1ccc(F)cc1,0,-,-,-
SMILES,PGC1a Ac signal,Hep G6PC suppr,PCK1 hep suppr,Hep PGC-1a down
CC(C)c1ccc(NC(=O)c2n[nH]c(=O)c3ccccc23)cc1,0,-,-,-
NS(=O)(=O)c1ccc(-c2ccc(/C=C3\C(=O)Nc4cc(Cl)ccc43)o2)cc1,0,-,-,-
C[C@@H]1CN([C@@H](C)CO)C(=O)c2cc(NC(=O)CCCN(C)C)ccc2O[C@@H](C)CCCCO[C@@H]1CN(C)Cc1ccc(C(F)(F)F)cc1,0,-,-,-
CCOC(=O)C1=C(CNCc2ccc(C)cc2)NC(=O)NC1c1cc(C)ccc1C (stereo not given),0,-,-,-
C[C@@H]1CN([C@@H](C)CO)C(=O)c2c(c3ccccc3n2C)-c2ccccc2CO[C@@H]1CN(C)C(=O)c1ccc(F)cc1,117.0,0,0,0
CCn1cnc2cc(NCc3ccc(N(C)C)cc3)ccc21,0,0,-,?
CCN(CC)C(=O)CSc1nnc(-c2cccnc2)n1Cc1ccccc1,0,-,-,-
O=C(CCl)N=c1sccn1Cc1ccc(Cl)cc1Cl,0,-,-,-
CCOCCCNC(=O)c1ccccc1SC,0,-,-,-
CCN(CC(=O)NCc1ccc(Cl)cc1)C(=O)CSCC(=O)Nc1ccc(C)cc1,?,0,0,0
O=C(CCCCCCC(=O)Nc1ccccc1)NO,0,-,-,-
O=C(CSc1nnnn1-c1ccc(F)cc1)NNC(=O)c1ccco1,0,-,-,-
O=S(=O)(N[C@@H]1CC[C@@H](CCNS(=O)(=O)c2ccccc2Cl)O[C@H]1CO)c1ccccc1,0,-,-,-
O=C(Cc1ccccc1)Nc1cccc(-c2nc3ncccc3o2)c1,122,0,0,0
CO[C@H]1CN(C)C(=O)c2cc(NS(=O)(=O)c3cn(C)cn3)ccc2OC[C@@H](C)NC[C@H]1C,0,-,-,-
Cc1cccc2cc(CN(Cc3ccc(F)cc3)Cc3nnnn3C3CCCC3)c(=O)[nH]c12,0,-,-,-
Cc1nn(C)c(C)c1N1C(=O)c2cccc3c(Br)ccc(c23)C1=O,0,-,-,-
Cc1ccc(Cl)cc1NC(=O)Cn1nc(-c2cccs2)ccc1=O,0,0,0,0
COc1ccc2c(c1)sc1nc(-c3ccccc3)cn12,71,-,-,-
O=C(Nc1cccnc1)c1ccc(Br)s1,?,0,0,0
CSCC(=O)N1CCCC(CO)(Cc2ccccc2C)C1 (stereo not given),0,-,-,-
CSc1nc2nccc(/C=C\c3ccccc3)n2n1,0,-,-,-
COc1ccc(N=C2SC(C(N)=O)CC(=O)N2Cc2ccc3c(c2)OCO3)cc1 (stereo not given),0,-,-,-
O=C(OCCCN1CCCCC1)c1ccc(O)cc1,0,-,-,-
Cc1cccc(-n2c(CNC(=O)c3cccc([N+](=O)[O-])c3C)n[nH]c2=S)c1,0,-,-,-
SMILES,PGC1a Ac signal,Hep G6PC suppr,PCK1 hep suppr,Hep PGC-1a down
Cc1ccccc1-c1nc(SCc2ccccn2)c2c(=O)n(C)c(=O)n(C)c2n1,0,-,-,-
CCOC(=O)CNS(=O)(=O)c1cc(-c2nnc(Nc3ccc4c(c3)OCO4)c3ccccc23)ccc1C,168.3,0,0,0
CSc1nsc(SC)c1NC(=O)Nc1ccccc1C,0,0,0,0
O=C1c2ccccc2-c2c1cccc2C(=O)N1CCN(C(=O)c2ccco2)CC1,0,-,-,-
Cc1cc(/C=C\c2ccc3cc(N(C)C)ccc3[n+]2C)c(C)n1-c1ccccc1,0,-,-,-
O=C(CC1CC1)N[C@@H]1CC[C@@H](CCNS(=O)(=O)c2ccc(Cl)cc2)O[C@@H]1CO,0,-,-,-
CC(C(=O)OCn1nnc2ccccc2c1=O)N1C(=O)c2ccccc2C1=O (stereo not given),0,-,-,-
Cc1ccc(S(=O)(=O)N[C@H]2C=C[C@@H](CC(=O)NCCN3CCCCC3)O[C@H]2CO)cc1,0,-,0,0
CC(=O)c1cc(-c2ccccc2)n(CCC(=O)NC2CCCCC2)c1C,?,0,0,0
Cc1oc2c(c1C(=O)c1ccccc1)C(=O)C(=O)c1ccccc1-2,0,-,-,-
NC(=O)Cn1cc(C(=O)c2cccs2)c2ccccc21,?,-,0,0
COc1cc(CN2CCCC(CO)(Cc3cccc(Cl)c3)C2)cc2c1OCO2 (stereo not given),0,0,0,0
COc1cc(/C=C2\CC(C(C)(C)C)C/C(=C\c3cc(OC)c(OC)c(OC)c3)C2=O)cc(OC)c1OC (stereo not given),0,-,-,-
